The source of these data is ChEMBL document CHEMBL1153616, “Synthesis and antiviral activity of new pyrazole and thiazole derivatives” (Eur J Med Chem, 2009).

For orientation: EC50 means the concentration at which the effect is half-maximal.

The nature of data set [1]: Cytotoxicity against HEL cells assessed as minimum cytotoxic concentration required to cause microscopically detectable alteration in normal cell morphology. It counts as cell-based. Conditions: human. Summed up:
(§1)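 Run in parallel with antiviral assays on uninfected cell cultures; test compounds from 10 mg/ml DMSO stocks in serial dilution. Value is minimum cytotoxic concentration (MCC) producing microscopically detectable alteration of normal cell morphology.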

The next data set deals with Human alphaherpesvirus 2. As to the kind of experiment: Antiviral activity against HSV2 G infected in human HEL cells assessed as inhibition of virus-induced cytopathicity after 3 days. The data set is classed as functional, organism-based. The conditions noted are these: Human alphaherpesvirus 2, strain G, 72 h. Summed up:
(§2)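 Confluent cell monolayers infected with 100 CCID50 virus; after 2 h adsorption at 37 °C, virus removed and serial compound dilutions added (DMSO stocks 10 mg/ml). Incubated 37 °C for 3 days until complete CPE in untreated virus control. EC50 = concentration protecting 50% of infected cells from viral cytopathogenicity; ">" marks highest concentration tested.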

Another data set deals with Vaccinia virus. As to the kind of experiment: Antiviral activity against Vaccinia virus infected in human HEL cells assessed as inhibition of virus-induced cytopathicity after 3 days. The data set is classed as functional, organism-based. Conditions: Orthopoxvirus vaccinia, 72 h.
Data set [2] concerns Vesicular stomatitis virus. As to the kind of experiment: Antiviral activity against Vesicular stomatitis virus infected in human HEL cells assessed as inhibition of virus-induced cytopathicity after 3 days. The data set is classed as functional, organism-based. The conditions noted are these: 72 h. (Protection from cytopathic effect is a common read-out in antiviral testing.)

In data set [3] the test system is Human alphaherpesvirus 1. Nature of the data set: Antiviral activity against thymidine kinase-deficient ACV-resistant HSV1 KOS infected in human HEL cells assessed as inhibition of virus-induced cytopathicity after 3 days. The conditions noted are these: Human alphaherpesvirus 1, KOS, 72 h. It counts as functional, organism-based.
Data set [4] in a line: Cytotoxicity against human HeLa cells assessed as minimum cytotoxic concentration required to cause microscopically detectable alteration in normal cell morphology. The data set is classed as cell-based. A digest of the protocol:
as §1

Data set [5] concerns Vesicular stomatitis virus. As to the kind of experiment: Antiviral activity against Vesicular stomatitis virus infected in human HeLa cells assessed as inhibition of virus-induced cytopathicity after 3 days. The conditions noted are these: 72 h. The data set is classed as functional, organism-based.
For data set [6], the system named is Human alphaherpesvirus 1. As to the kind of experiment: Antiviral activity against HSV1 KOS infected in human HEL cells assessed as inhibition of virus-induced cytopathicity after 3 days. It counts as functional, organism-based. The conditions noted are these: Human alphaherpesvirus 1, KOS, 72 h.
Data set [7] deals with Coxsackievirus B4. Nature of the data set: Antiviral activity against Coxsackievirus B4 infected in human HeLa cells assessed as inhibition of virus-induced cytopathicity after 3 days. It counts as functional, organism-based. The conditions noted are these: Enterovirus B, 72 h. Summed up:
(§3)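 Confluent cell monolayers infected with 100 CCID50 virus; after 2 h adsorption at 37 °C, virus removed and serial compound dilutions added (DMSO stocks 10 mg/ml). Incubated 37 °C for 3 days until complete CPE in untreated virus control.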

For data set [8], the system named is Respiratory syncytial virus. Nature of the data set: Antiviral activity against RSV infected in human HeLa cells assessed as inhibition of virus-induced cytopathicity after 3 days. It counts as functional, organism-based. Conditions: 72 h. A digest of the protocol:
as §2

Data set [9] is described as follows: Cytotoxicity against african green monkey Vero cells assessed as minimum cytotoxic concentration required to cause microscopically detectable alteration in normal cell morphology. The conditions noted are these: chlorocebus sabaeus. The data set is classed as cell-based. A digest of the protocol:
as §1

For a further data set, the system named is Human respirovirus 3. Nature of the data set: Antiviral activity against Parainfluenza virus type 3 infected in african green monkey Vero cells assessed as inhibition of virus-induced cytopathicity after 3 days. The data set is classed as functional, organism-based. The conditions noted are these: Human respirovirus 3, Vero, 72 h. A digest of the protocol: as §2

The subject of data set [10] is Mammalian orthoreovirus 1. Nature of the data set: Antiviral activity against Reovirus 1 infected in african green monkey Vero cells assessed as inhibition of virus-induced cytopathicity after 3 days. The data set is classed as functional, organism-based. Conditions: Mammalian orthoreovirus 1, Vero, 72 h. A digest of the protocol:
as §2

The test system of a further data set is Sindbis virus. Nature of the data set: Antiviral activity against Sindbis virus infected in african green monkey Vero cells assessed as inhibition of virus-induced cytopathicity after 3 days postinfection. Conditions: 72 h. It counts as functional, organism-based. A digest of the protocol:
as §2

For data set [11], the system named is Coxsackievirus B4. As to the kind of experiment: Antiviral activity against Coxsackievirus B4 infected in african green monkey Vero cells assessed as inhibition of virus-induced cytopathicity after 3 days. The conditions noted are these: Enterovirus B, 72 h. The data set is classed as functional, organism-based. A digest of the protocol: as §2
The next data set has as its system Punta Toro virus. Nature of the data set: Antiviral activity against Punta Toro virus infected in african green monkey Vero cells assessed as inhibition of virus-induced cytopathicity after 3 days. It counts as functional, organism-based. Conditions: 72 h. A digest of the protocol: as §3

Values after ≈ are worked out from the molar mass of the structure shown.

On to `Cc1ccc(-c2csc(N3N=C(c4ccc(Cl)cc4)CC3c3ccc(OCc4ccccc4)cc3)n2)cc1` (stereo not given), for which the results for the MCC in [1], in data set [4] and in data set [9] were 100 µg/mL, over 100 µg/mL and 100 µg/mL, respectively. Also, the EC50 with Human alphaherpesvirus 2 is over 20 µg/mL; in the data set on Vaccinia virus it was over 20 µg/mL; in [2], over 20 µg/mL; in the data set on Human alphaherpesvirus 1 [3] it was over 20 µg/mL; in data set [5], over 100 µg/mL; in the data set on Human alphaherpesvirus 1 [6], over 20 µg/mL. The half-maximal effective concentration (EC50) in the data set on Coxsackievirus B4 [7] is over 100 µg/mL; in data set [8] it was over 100 µg/mL; with Human respirovirus 3, over 20 µg/mL; in data set [10], over 20 µg/mL; in the data set on Sindbis virus it was over 20 µg/mL; in the data set on Coxsackievirus B4 [11], over 20 µg/mL. In addition, the half-maximal effective concentration (EC50) with Punta Toro virus was over 20 µg/mL.

In the case of `Cc1ccc(-c2csc(N3N=C(c4ccccc4)CC3c3ccc(OCc4ccccc4)cc3)n2)cc1` (stereo not given), the MCC in data set [1] was over 100 µg/mL; in data set [4], over 100 µg/mL; in data set [9], 100 µg/mL. Besides, the EC50 (in the data set with Human alphaherpesvirus 2; in the data set with Vaccinia virus; in data set [2]; with Human alphaherpesvirus 1 [3]; in [5]; with Human alphaherpesvirus 1 [6]) was over 100 µg/mL in each case. For the same molecule, the concentration giving a half-maximal response (EC50) with Coxsackievirus B4 [7] is over 100 µg/mL; in data set [8], over 100 µg/mL; with Human respirovirus 3, over 20 µg/mL; in [10], over 20 µg/mL; in the data set with Sindbis virus, over 20 µg/mL; in the data set on Coxsackievirus B4 [11], over 20 µg/mL. Besides, the EC50 in the data set with Punta Toro virus is over 20 µg/mL.

`NC(=S)N1N=C(c2ccc(Br)cc2)CC1c1ccc(OCc2ccccc2)cc1` (stereo not given): the MCC in data set [1], in [4] and in data set [9] was 100 µg/mL throughout. Moreover, the EC50 (with Human alphaherpesvirus 2; in the data set with Vaccinia virus; in data set [2]; in the data set on Human alphaherpesvirus 1 [3]; in data set [5]; in the data set with Human alphaherpesvirus 1 [6]) was over 20 µg/mL throughout. The EC50 (in the data set with Coxsackievirus B4 [7]; in data set [8]; in the data set on Human respirovirus 3; in [10]; with Sindbis virus; in the data set on Coxsackievirus B4 [11]) was over 20 µg/mL throughout. Moreover, the half-maximal effective concentration (EC50) in the data set on Punta Toro virus was over 20 µg/mL.

For the molecule `Nc1ncnc2c1ncn2C[C@H](O)CO` [(S)-DHPA], the MCC in data set [4] and in data set [9] was over 250 µg/mL in each case. For the same molecule, the EC50 (in data set [5]; with Coxsackievirus B4 [7]; in [8]; with Human respirovirus 3; in [10]; with Sindbis virus) was over 250 µg/mL in each case. Further, the EC50 with Coxsackievirus B4 [11] and in the data set with Punta Toro virus was over 250 µg/mL in each case.

Consider `NC(=O)c1ncn([C@@H]2O[C@H](CO)[C@@H](O)[C@H]2O)n1` [RIBAVIRIN], for which the MCC in data set [1], in [4] and in data set [9] was over 250 µg/mL each time. Also, the EC50 is over 250 µg/mL with Human alphaherpesvirus 2; 146 µg/mL (≈ 598 µM) in the data set on Vaccinia virus; over 250 µg/mL in [2]; over 250 µg/mL in the data set with Human alphaherpesvirus 1 [3]; 29 µg/mL (≈ 119 µM) in data set [5]; over 250 µg/mL in the data set on Human alphaherpesvirus 1 [6]. In addition, the EC50 was 10 µg/mL (≈ 40.9 µM) in data set [8]; 45 µg/mL (≈ 184 µM) in the data set on Human respirovirus 3; over 250 µg/mL in data set [10]; over 250 µg/mL in the data set with Sindbis virus; over 250 µg/mL with Coxsackievirus B4 [11].

As for `Nc1ccn(C[C@@H](CO)OCP(=O)(O)O)c(=O)n1.O.O` [CIDOFOVIR], the MCC in data set [1] was over 250 µg/mL. Also, the EC50 is 5 µg/mL with Human alphaherpesvirus 2; 10 µg/mL in the data set with Vaccinia virus; over 250 µg/mL in data set [2]; 5 µg/mL in the data set on Human alphaherpesvirus 1 [3]; 3 µg/mL in the data set with Human alphaherpesvirus 1 [6].

On to `O=c1[nH]c(=O)n([C@H]2C[C@H](O)[C@@H](CO)O2)cc1/C=C/Br` [BRIVUDINE], for which, in data set [1], the MCC was over 250 µg/mL. Further, the concentration giving a half-maximal response (EC50) was 126 µg/mL (≈ 378 µM) with Human alphaherpesvirus 2; 10 µg/mL (≈ 30 µM) in the data set on Vaccinia virus; over 250 µg/mL in data set [2]; over 250 µg/mL in the data set with Human alphaherpesvirus 1 [3]; 0.08 µg/mL (≈ 0.24 µM) with Human alphaherpesvirus 1 [6].

With `Nc1nc2c(ncn2COC(CO)CO)c(=O)[nH]1` [GANCICLOVIR], the MCC in data set [1] was over 100 µg/mL. Also, the EC50 with Human alphaherpesvirus 2 was 0.08 µg/mL (≈ 0.313 µM); in the data set with Vaccinia virus, over 100 µg/mL; in data set [2] it was over 100 µg/mL; in the data set with Human alphaherpesvirus 1 [3], 6 µg/mL (≈ 23.5 µM); in the data set with Human alphaherpesvirus 1 [6], 0.08 µg/mL (≈ 0.313 µM).
